Compounds with a hit are over-represented: about 1.5% of the library has one in this group of screens.
CXCR6 inh: CXCR6 receptor inhibitors, primary screen, cell-based, beta-arrestin, luminescence, CHO-K1 PathHunter, 1536-well; C-X-C chemokine receptor type 6 (Homo sapiens), O00574; inhibition, % at 20 µM; actives 0.36% (n = 360,000); in the data active = inhibition above about 34%, passing the limit was not always enough;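 also: antagonist mode with CXCL16 agonist at 10 nM final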
EBI2 antag: EBI2 receptor antagonists, beta-arrestin recruitment, primary screen, cell-based, luminescence, 7a,25-OHC stimulation, uHTS | G-protein coupled receptor 183 (Homo sapiens), P32249 | 7a,25-OHC stimulated | inhibition, % at 5 µM | actives 0.81% (n = 360,000); in the data active = inhibition above about 38%;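 also: enzyme fragment complementation signal reports receptor beta-arrestin coupling in cells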
Target sequence (P32249 whole entry, looked up, the tested form may be a part): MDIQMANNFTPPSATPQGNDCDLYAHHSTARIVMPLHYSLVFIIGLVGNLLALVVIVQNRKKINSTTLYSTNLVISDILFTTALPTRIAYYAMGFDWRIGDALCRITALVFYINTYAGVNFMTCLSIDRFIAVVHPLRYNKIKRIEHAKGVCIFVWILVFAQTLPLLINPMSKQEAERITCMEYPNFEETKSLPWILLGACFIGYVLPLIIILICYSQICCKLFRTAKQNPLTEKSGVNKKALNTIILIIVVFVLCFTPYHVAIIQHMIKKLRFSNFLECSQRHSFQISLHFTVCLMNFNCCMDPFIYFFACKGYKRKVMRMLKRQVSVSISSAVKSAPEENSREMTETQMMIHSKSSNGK
CCR6 antag: CCR6 receptor antagonists, primary screen, cell-based, CHO-K1, luminescence, beta-arrestin, uHTS; actives 0.49% (n = 340,000); CHO-K1 CCR6 PathHunter beta-arrestin, CCL20-stimulated; C-C chemokine receptor type 6 (Homo sapiens), P51684; inhibition, % at 20 µM;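 active = compounds whose inhibition of the agonist-driven luminescence signal at 20 µM reaches about 50%, limit read from the data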;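 also: cells stimulated with CCL20 at 14 nM final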
APJ ag: agonists of human apelin receptor APJ, primary screen, CHO-K1 cells, PathHunter beta-arrestin, luminescence; 0% DMSO wells, 100% apelin; activation, % at 20 µM; actives 0.11% (n = 330,000); P35414;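 active = activation more than six SD over the plate average, tested at 20 µM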
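Assay system: CHO-K1 APJ beta-arrestin complementation cell line / Compound: single test compound dose, 20 µM final, 1% DMSO / Times: overnight seeding, 90 min compound at 25 °C, 1 h detection / Technique: beta-gal luminescence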
APJ antagonist: antagonists of human apelin receptor APJ, primary screen, CHO-K1 cells, beta-arrestin complementation, luminescence; P35414; inhibition, % at 20 µM; actives 0.32% (n = 330,000);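 active = inhibition above about 40% at 20 µM, limit read from the data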;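 also: cells challenged with 10 nM apelin-13 agonist together with compound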
CXCR6 confirm: CXCR6 receptor antagonists, confirmation, cell-based, single concentration, beta-arrestin, luminescence | shares compounds with CXCR6 inh | CHO-K1 CXCR6 PathHunter beta-arrestin | inhibition, % at 20 µM | actives 65% (n = 700);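 active = mean inhibition over four retests above 40%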;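 also: receptor stimulated with 10 nM CXCL16 agonist; beta-galactosidase fragment complementation upon beta-arrestin recruitment to receptor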
Hits are given with their value; n = inactive; x = no result given.

SMILES | CXCR6 inh | EBI2 antag | CCR6 antag | APJ ag | APJ antagonist | CXCR6 confirm
Cc1nc2c(OCc3ccc(C(F)(F)F)cc3)cccn2c1N(C)CC1CC1 | 47 | n | x | x | x | n
CC1(C)CC[C@]2(C(=O)n3ccnc3)CC[C@]3(C)[C@H](C(=O)C=C4[C@@]5(C)C=C(C#N)C(=O)C(C)(C)[C@@H]5CC[C@]43C)[C@@H]2C1 | 54.8 | n | 57.3 | x | x | 58.2
C=CCn1c(SCC(=O)Nc2ccc(F)cc2)nc2ccccc2c1=O | n | n | n | n | n | x
COc1cc(NC(=O)C2(C)CCN2C(=O)C(C)C)cc(OC)c1OC (stereo unspecified) | n | n | x | x | x | x
N=C1SCC(=O)N1c1ncc(Cc2ccccc2Cl)s1 | 51 | n | x | x | x | 58
O=C(C(=Cc1ccc(F)cc1)C(=O)c1ccccc1)c1ccccc1 | 42.3 | n | x | x | x | 58.5
Cc1c(C(=O)N(C)C)sc2nc(-c3ccccn3)[nH]c(=O)c12 | n | n | n | n | n | x
Cc1ccc(C(=O)COC(=O)c2cnccn2)cc1C | x | x | x | n | n | x
CCCCN(C)C(=O)C1CCCN(S(=O)(=O)c2ccc3c(c2)oc(=O)n3C)C1 (stereo unspecified) | n | n | n | n | n | x
COc1cc(-c2nc(-c3ccc(NC(=O)c4ccc(Br)o4)cc3)no2)cc(OC)c1OC | n | n | n | n | n | x
CC(C(Sc1ccccc1N)c1ccccc1)[N+](=O)[O-] (stereo unspecified) | 30 | n | n | n | n | n
O=C(N/N=C/c1ccc([N+](=O)[O-])o1)c1sc2ccccc2c1Cl | 41 | n | n | n | n | 43
CCOC(=O)c1c(C)[nH]c(C(=O)NCC(c2ccco2)N2CCCCC2)c1C (stereo unspecified) | n | n | n | n | n | x
O=C(Nc1nnc(-c2cccs2)o1)c1cccc(Oc2ccccc2)c1 | 44 | n | n | n | n | n
O=C(CCC(=O)N/N=C/c1ccco1)N/N=C/c1ccco1 | n | n | n | n | n | x
O=C1C=C(O)CC(c2ccc(Cl)cc2)C1 (stereo unspecified) | n | n | n | n | n | x
C=CC[C@@H](CC(=O)N(CCO)Cc1ccccc1)C(=O)N[C@@H](COC(=O)[C@@H](CC=C)Cc1ccc(F)cc1)Cc1ccccc1 | 42 | n | n | n | n | n
C=CCNC(=S)NNC(=O)CC12CC3CC(CC(C3)C1)C2 | n | n | n | n | n | x
CC(CN1CCCCC1)OC(=O)/C=C/c1ccccc1 (stereo unspecified) | n | n | n | n | n | x
CCOC(=O)C1=CCC(c2ccccc2)N(S(=O)(=O)c2ccc(C)cc2)[C@H]1CC (stereo partly specified) | x | n | x | x | x | x
CN(Cc1ccccc1)C(=S)NC(=O)C1CCCCC1 | n | n | n | n | n | x
Cc1ccc(Cc2cnc(N3C(=N)SC(C)C3=O)s2)cc1 (stereo unspecified) | 53 | n | x | n | n | 70
Cc1cc(Cl)n2c(nc3cc(F)c(F)cc32)c1C#N | 43.7 | n | n | x | x | 53.4
Cc1ccc(C#CC[N+]2(C)CCCCC2)cc1 | n | n | n | n | n | x
Cc1cccc(Cc2cnc(N3C(=N)SC(C)C3=O)s2)c1 (stereo unspecified) | 53 | n | x | n | n | 73
C=C1CC(COc2cc(=O)oc3ccccc23)(c2ccccc2)OC1=O (stereo unspecified) | 89 | 52 | 100 | x | x | 90
CNS(=O)(=O)c1cccc(C(=O)NCC(C)(C)N2CCCCC2)c1 | n | n | n | n | n | x
O=S(=O)(c1ccccc1)N1CCN(S(=O)(=O)c2ccc(F)cc2)CC1 | n | n | n | n | n | x
N#Cc1c(C#N)c(SSc2c(C#N)c(C#N)c(N)n2-c2ccccc2)n(-c2ccccc2)c1N | 101 | n | 109 | x | x | 85
CN(C)c1cccc(NC(=O)C2(C)CC2(Cl)Cl)c1 (stereo unspecified) | n | n | n | n | n | x

Compound activity: PubChem, Sanford-Burnham Center for Chemical Genomics
